Laboratory results taken from ChEMBL document CHEMBL4118057, “Cytotoxic Bagremycins from Mangrove-Derived Streptomyces sp. Q22” (J Nat Prod, 2017).
Calls of active or inactive are those of the source. No cut-off for these calls is given here.

Columns and labels:
[1] = test system: Staphylococcus aureus; experiment: Antimicrobial activity against methicillin-resistant Staphylococcus aureus ATCC 43300 after 12 hrs by micro broth dilution method; assay type: functional, organism-based
Outline: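 Test compounds serially diluted in 50% DMSO in broth microdilution plates. Each well received 2 μL of a 10^8 cf/mL culture, then incubated at 37 °C for 12 h overnight and read by eye. Clear wells and the next dilutions were plated on nutrient agar for 12 h at 37 °C. MIC was taken as the growth-inhibiting dilution. Gentamicin served as positive control.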

[2] = test system: Escherichia coli; experiment: Antimicrobial activity against Escherichia coli ATCC 25922 after 12 hrs by micro broth dilution method; assay type: functional, organism-based
Outline: (§1)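 Micro broth dilution: compound stock serially diluted with 50% DMSO (final volume 200 μL), inoculated with 2 μL of 10^8 cf/mL culture, incubated 37 °C for 12 h. Clear wells and the next dilutions plated on nutrient agar, incubated 37 °C for 12 h. MIC taken as the dilution that inhibited growth.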

[3] = test system: Candida albicans; experiment: Antimicrobial activity against Candida albicans after 12 hrs by micro broth dilution method; assay type: functional, organism-based; outline: as §1
[4] = test system: U-87 MG; experiment: Cytotoxicity against human U87MG cells after 72 hrs by sulforhodamine B assay; assay type: functional, cell-based, U-87MG ATCC
Outline: (§2)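 SRB assay. C6 and U251 in DMEM with 10% FBS, SHG44 in RPMI-1640, all at 37 °C, 5% CO2. Cells adhered 24 h, then were exposed to a range of concentrations for 72 h. Fixed in cold 50% TCA at 4 °C for 1 h, stained with 0.4% SRB for 10 min, rinsed with 1% acetic acid. Dye dissolved in 10 mM Tris, OD read at 515 nm. Viability taken as treated/control OD; IC50 by logistic fit; n = 5.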

[5] = test system: U-251; experiment: Cytotoxicity against human U251 cells after 72 hrs by sulforhodamine B assay; assay type: functional, cell-based; conditions: U-251, 72 h; outline: as §2
[6] = Cytotoxicity against human SHG44 cells after 72 hrs by sulforhodamine B assay; assay type: functional, cell-based; conditions: SHG-44, 72 h; outline: as §2
[7] = test system: C6; experiment: Cytotoxicity against rat C6 cells after 72 hrs by sulforhodamine B assay; assay type: functional, cell-based; conditions: C6, 72 h; outline: as §2
[8] = test system: U-87 MG; experiment: Induction of apoptosis in human U87MG cells assessed as increase in total apoptotic cells at 10 uM after 24 hrs by annexin-V-FITC/propidium iodide staining based flow cytometric method relative to control; assay type: functional, U-87MG ATCC
Outline: (§3)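 U87MG cells were exposed for 24, 48 or 72 h, and 1 × 10^6 cells were harvested and washed in cold PBS. They were stained in binding buffer with annexin V-FITC and PI for 15 min at room temperature. Flow cytometry used 488 nm excitation with emission at 530/575 nm. Early plus late apoptotic cells were summed, and the untreated control was subtracted.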

[9] = test system: U-87 MG; experiment: Induction of apoptosis in human U87MG cells assessed as increase in total apoptotic cells at 10 uM after 48 hrs by annexin-V-FITC/propidium iodide staining based flow cytometric method relative to control; assay type: functional, U-87MG ATCC; outline: as §3
[10] = test system: U-87 MG; experiment: Induction of apoptosis in human U87MG cells assessed as increase in total apoptotic cells at 10 uM after 72 hrs by annexin-V-FITC/propidium iodide staining based flow cytometric method relative to control; assay type: functional, U-87MG ATCC; outline: as §3
[11] = test system: U-87 MG; experiment: Cell cycle arrest in human U87MG cells assessed as increase in accumulation at G0/G1 phase at 0.8 uM after 12 hrs by propidium iodide staining based flow cytometric method relative to control; assay type: functional, U-87MG ATCC
[12] = test system: U-87 MG; experiment: Cell cycle arrest in human U87MG cells assessed as accumulation at S phase at 0.8 uM after 12 hrs by propidium iodide staining based flow cytometric method (reference value: 32.49%); assay type: functional, U-87MG ATCC
[13] = test system: U-87 MG; experiment: Cell cycle arrest in human U87MG cells assessed as accumulation at G2/M phase at 0.8 uM after 12 hrs by propidium iodide staining based flow cytometric method (reference value: 9.37%); assay type: functional, U-87MG ATCC
[14] = test system: U-87 MG; experiment: Induction of apoptosis in human U87MG cells assessed as increase in total apoptotic cells at 2.2 uM after 24 hrs by annexin-V-FITC/propidium iodide staining based flow cytometric method relative to control; assay type: functional, U-87MG ATCC; outline: as §3
[15] = test system: U-87 MG; experiment: Induction of apoptosis in human U87MG cells assessed as increase in total apoptotic cells at 2.2 uM after 48 hrs by annexin-V-FITC/propidium iodide staining based flow cytometric method relative to control; assay type: functional, U-87MG ATCC; outline: as §3
[16] = test system: U-87 MG; experiment: Induction of apoptosis in human U87MG cells assessed as increase in total apoptotic cells at 2.2 uM after 72 hrs by annexin-V-FITC/propidium iodide staining based flow cytometric method relative to control; assay type: functional, U-87MG ATCC; outline: as §3
[17] = test system: U-87 MG; experiment: Induction of apoptosis in human U87MG cells assessed as increase in total apoptotic cells at 4.4 uM after 24 hrs by annexin-V-FITC/propidium iodide staining based flow cytometric method relative to control; assay type: functional, U-87MG ATCC; outline: as §3
[18] = test system: U-87 MG; experiment: Induction of apoptosis in human U87MG cells assessed as increase in total apoptotic cells at 4.4 uM after 48 hrs by annexin-V-FITC/propidium iodide staining based flow cytometric method relative to control; assay type: functional, U-87MG ATCC; outline: as §3
[19] = test system: U-87 MG; experiment: Induction of apoptosis in human U87MG cells assessed as increase in total apoptotic cells at 4.4 uM after 72 hrs by annexin-V-FITC/propidium iodide staining based flow cytometric method relative to control; assay type: functional, U-87MG ATCC; outline: as §3
[20] = test system: U-87 MG; experiment: Cell cycle arrest in human U87MG cells assessed as increase in accumulation at G0/G1 phase at 2.2 uM after 12 hrs by propidium iodide staining based flow cytometric method relative to control; assay type: functional, U-87MG ATCC
[21] = test system: U-87 MG; experiment: Cell cycle arrest in human U87MG cells assessed as increase in accumulation at G0/G1 phase at 4.4 uM after 12 hrs by propidium iodide staining based flow cytometric method relative to control; assay type: functional, U-87MG ATCC
[22] = test system: U-87 MG; experiment: Cell cycle arrest in human U87MG cells assessed as increase in accumulation at G0/G1 phase at 8.8 uM after 12 hrs by propidium iodide staining based flow cytometric method relative to control; assay type: functional, U-87MG ATCC
[23] = test system: U-87 MG; experiment: Cell cycle arrest in human U87MG cells assessed as accumulation at S phase at 2.2 uM after 12 hrs by propidium iodide staining based flow cytometric method (reference value: 32.49%); assay type: functional, U-87MG ATCC
[24] = test system: U-87 MG; experiment: Cell cycle arrest in human U87MG cells assessed as accumulation at S phase at 4.4 uM after 12 hrs by propidium iodide staining based flow cytometric method (reference value: 32.49%); assay type: functional, U-87MG ATCC
[25] = test system: U-87 MG; experiment: Cell cycle arrest in human U87MG cells assessed as accumulation at S phase at 8.8 uM after 12 hrs by propidium iodide staining based flow cytometric method (reference value: 32.49%); assay type: functional, U-87MG ATCC
[26] = test system: U-87 MG; experiment: Cell cycle arrest in human U87MG cells assessed as accumulation at G2/M phase at 2.2 uM after 12 hrs by propidium iodide staining based flow cytometric method (reference value: 9.37%); assay type: functional, U-87MG ATCC
[27] = test system: U-87 MG; experiment: Cell cycle arrest in human U87MG cells assessed as accumulation at G2/M phase at 4.4 uM after 12 hrs by propidium iodide staining based flow cytometric method (reference value: 9.37%); assay type: functional, U-87MG ATCC
[28] = test system: U-87 MG; experiment: Cell cycle arrest in human U87MG cells assessed as accumulation at G2/M phase at 8.8 uM after 12 hrs by propidium iodide staining based flow cytometric method (reference value: 9.37%); assay type: functional, U-87MG ATCC

Compound | Activity [1] | Activity [2] | Activity [3] | IC50 [4] [µM] | IC50 [5] [µM] | IC50 [6] [µM] | IC50 [7] [µM] | further results
O=C1Oc2ccc(cc2)[C@H](O)CNc2cc1ccc2O | inactive | inactive | inactive | – | – | – | – | –
C=Cc1ccc(OC(=O)c2ccc(O)c(N)c2S)cc1 | inactive | inactive | inactive | – | – | – | – | –
COc1cccc2c1C(=O)c1c(O)c3c(c(O)c1C2=O)C[C@@](O)(C(=O)CO)C[C@@H]3O[C@H]1C[C@H](N)[C@H](O)[C@H](C)O1 [DOXORUBICIN] | – | – | – | 0.4 | 3.3 | 1.9 | 0.5 | Activity [8]: 3.17%; Activity [9]: 10.42%; Activity [10]: 26.87%; Activity [11]: 24.74%; Activity [12]: 10.84%; Activity [13]: 6.28%
C=Cc1ccc(OC(=O)c2ccc(O)c(N)c2SC[C@@H](NC(C)=O)C(=O)O)cc1 | inactive | inactive | inactive | 2.2 | 4.3 | 2.4 | 6.4 | Activity [14]: 0.96%; Activity [15]: 20.59%; Activity [16]: 58.32%; Activity [17]: 3.36%; Activity [18]: 61.16%; Activity [19]: 93%; Activity [20]: 5.71%; Activity [21]: 16.18%; Activity [22]: 20.56%; Activity [23]: 27.23%; Activity [24]: 16.76%; Activity [25]: 13.77%; Activity [26]: 8.92%; Activity [27]: 8.92%; Activity [28]: 7.53%
C=Cc1ccc(O[C@H]2O[C@H](CO)[C@H](O)[C@H](O)[C@H]2O)cc1 | inactive | inactive | inactive | – | – | – | – | –
C=Cc1ccc(OC(=O)c2ccc(O)cc2)cc1 | inactive | inactive | inactive | – | – | – | – | –
C=Cc1ccc(O)cc1 | inactive | inactive | inactive | – | – | – | – | –
C=Cc1ccc(OC(=O)c2ccc(O)c(NC(C)=O)c2)cc1 | inactive | inactive | inactive | 10.2 | 9.7 | 7.3 | 13.3 | –
C=Cc1ccc(OC(=O)c2ccc(O)c(N)c2)cc1 | inactive | inactive | inactive | – | – | – | – | –
